In ChEMBL document CHEMBL3994569, “Synthesis, anti-varicella-zoster virus and anti-cytomegalovirus activity of quinazoline-2,4-diones containing isoxazolidine and phosphonate substructures” (Eur J Med Chem, 2017):

Legend:
[1] = Cytotoxicity against HEL cells infected with Cytomegalovirus assessed as alteration in cell morphology by microscopic method; format: cell-based; conditions: human, HEL cells infected with Cytomegalovirus
Procedure, shortened: (§1)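 In the HEL cultures used for the antiviral assays, cell morphology was examined microscopically across varying compound concentrations. MCC is the minimum concentration causing a microscopically detectable alteration of cell morphology.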

Human alphaherpesvirus 3 [2] = assay: Antiviral activity against thymidine kinase expressing Varicella-Zoster virus OKA infected in HEL cells assessed as reduction in virus plaque formation; format: functional, cell-based, strain Oka vaccine; conditions: Human alphaherpesvirus 3, strain Oka vaccine, HEL
Procedure, shortened: (§2)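 Confluent HEL fibroblast cultures were infected with VZV at an input of 100 PFU and incubated with varying compound concentrations. Plaques were counted once plaque formation was complete in untreated infected controls.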

Human alphaherpesvirus 3 [3] = assay: Antiviral activity against thymidine kinase deficient Varicella-Zoster virus 07-1 infected in HEL cells assessed as reduction in virus plaque formation; format: functional, cell-based; conditions: Human alphaherpesvirus 3, 07-1, HEL; procedure, shortened: as §2
[4] = Cytotoxicity against HEL cells infected with Varicella-Zoster virus assessed as alteration in cell morphology by microscopic method; format: cell-based; conditions: human, HEL cells infected with Varicella-Zoster virus; procedure, shortened: as §1
Cytomegalovirus [5] = assay: Antiviral activity against Cytomegalovirus AD169 infected in HEL cells assessed as reduction in virus plaque formation; format: functional, cell-based; conditions: Human betaherpesvirus 5, AD169, HEL
Procedure, shortened: (§3)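 Confluent HEL fibroblast cultures infected with 100 PFU of HCMV and kept with varying compound concentrations. Plaques scored once plaque formation was complete in untreated infected controls.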

Cytomegalovirus [6] = assay: Antiviral activity against Cytomegalovirus Davis infected in HEL cells assessed as reduction in virus plaque formation; format: functional, cell-based; conditions: Human betaherpesvirus 5, Davis, HEL; procedure, shortened: as §3
L1210 = assay: Anti-proliferative activity against mouse L1210 cells measured after 48 hrs by coulter counter method; format: ADME, cell-based; conditions: Mus musculus, L1210, 48 h
Procedure, shortened: (§4)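 Cells at 300,000–500,000 cells/mL, combined 1:1 by volume with compound dilutions, incubated at 37 °C: L1210 for two days, CEM for three days, HeLa for four days. Cells counted by Coulter counter.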

CCRF-CEM = assay: Anti-proliferative activity against human CEM cells measured after 72 hrs by coulter counter method; format: ADME, cell-based; conditions: Homo sapiens, CCRF-CEM, 72 h; procedure, shortened: as §4
HeLa = assay: Anti-proliferative activity against human HeLa cells measured after 4 days by coulter counter method; format: ADME, cell-based; conditions: Homo sapiens, HeLa, 96 h; procedure, shortened: as §4
HMEC-1 = assay: Anti-proliferative activity against HMEC1 cells by coulter counter method; format: ADME, cell-based, Homo sapiens; conditions: Homo sapiens, HMEC-1
Procedure, shortened: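 HMEC-1 cells at 300,000–500,000 cells/mL, mixed 1:1 by volume with serial dilutions of test compound, incubated at 37 °C. Cell number counted by Coulter counter.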

Row | SMILES | MCC [1] | EC50 (Human alphaherpesvirus 3 [2]) | EC50 (Human alphaherpesvirus 3 [3]) | MCC [4] | EC50 (Cytomegalovirus [5]) | EC50 (Cytomegalovirus [6]) | IC50 (L1210) | IC50 (CCRF-CEM) | IC50 (HeLa) | IC50 (HMEC-1)
1 | CCOP(=O)(OCC)[C@@H]1C[C@@H](Cn2c(=O)n(Cc3ccccc3F)c(=O)c3ccccc32)ON1C (relative stereo) | 20 µM | > 20 µM | > 20 µM | 100 µM | > 100 µM | 100 µM | 196 µM | 99 µM | 74 µM | 189 µM
2 | CCOP(=O)(OCC)[C@@H]1C[C@@H](Cn2c(=O)n(C(=O)c3ccccc3F)c(=O)c3ccccc32)ON1C (relative stereo) | 100 µM | 36.6 µM | 34.2 µM | > 100 µM | > 20 µM | 66.9 µM | – | > 250 µM | – | –
3 | CCOP(=O)(OCC)[C@@H]1C[C@@H](Cn2c(=O)n(Cc3ccccc3)c(=O)c3ccccc32)ON1C (relative stereo) | 100 µM | > 20 µM | > 20 µM | 100 µM | > 100 µM | > 100 µM | 141 µM | 124 µM | 119 µM | 235 µM
4 | CCOP(=O)(OCC)C1CC(Cn2c(=O)n(Cc3ccc(F)cc3)c(=O)c3ccccc32)ON1C (mixture of isomers) | 100 µM | 35.5 µM | 25.2 µM | 100 µM | > 20 µM | > 20 µM | ≥ 250 µM | 173 µM | 158 µM | ≥ 250 µM
5 | CCOP(=O)(OCC)[C@@H]1C[C@@H](Cn2c(=O)n(Cc3cccc(F)c3)c(=O)c3ccccc32)ON1C (relative stereo) | > 100 µM | 55.7 µM | > 100 µM | > 100 µM | 76.5 µM | 63.1 µM | 132 µM | 100 µM | 88 µM | 152 µM
6 | O=c1[nH]cc(F)c(=O)[nH]1 [FLUOROURACIL] | – | – | – | – | – | – | 0.33 µM | – | – | –
7 | CCOP(=O)(OCC)[C@H]1C[C@@H](Cn2c(=O)n(C(=O)c3ccc(F)cc3)c(=O)c3ccccc32)ON1C (relative stereo) | 100 µM | 26.2 µM | 24.5 µM | > 100 µM | > 20 µM | > 20 µM | – | > 250 µM | > 250 µM | > 250 µM
8 | CCOP(=O)(OCC)[C@H]1C[C@@H](Cn2c(=O)n(Cc3ccccc3F)c(=O)c3ccccc32)ON1C (relative stereo) | 100 µM | 58.5 µM | > 100 µM | > 100 µM | > 100 µM | 100 µM | 203 µM | 181 µM | 128 µM | ≥ 250 µM
9 | CCOP(=O)(OCC)[C@@H]1C[C@@H](Cn2c(=O)n(Cc3ccc(F)cc3)c(=O)c3ccccc32)ON1C (relative stereo) | 100 µM | 66.9 µM | > 20 µM | 10 µM | > 100 µM | 100 µM | 126 µM | 93 µM | 82 µM | 158 µM
10 | CCOP(=O)(OCC)[C@@H]1C[C@@H](Cn2c(=O)n(Cc3ccccc3F)c(=O)c3ccccc32)ON1Cc1ccccc1 (relative stereo) | 20 µM | 4 µM | > 20 µM | 20 µM | > 20 µM | > 4 µM | 68 µM | 98 µM | 79 µM | 145 µM
11 | CCOP(=O)(OCC)C1CC(Cn2c(=O)n(Cc3ccccc3)c(=O)c3ccccc32)ON1C (mixture of isomers) | 100 µM | > 100 µM | > 100 µM | > 100 µM | > 100 µM | > 100 µM | 146 µM | 104 µM | 95 µM | 222 µM
12 | CCOP(=O)(OCC)C1CC(Cn2c(=O)n(C(=O)c3ccccc3F)c(=O)c3ccccc32)ON1C (mixture of isomers) | 100 µM | 29 µM | 25.6 µM | > 100 µM | > 100 µM | 63.1 µM | > 250 µM | – | > 250 µM | > 250 µM
